Tests used:
Format in all cases: functional
[1] = test system: Aphis craccivora; assay: Ratio of LC50 of ethiprole to LC50 of test compound against Aphis craccivora (cowpea aphid) infested tender soybean shoots exposed to test compound solution assessed as insect mortality measured 24 hr post compound treatment
[2] = test system: Plutella xylostella; assay: Insecticidal activity against Plutella xylostella (diamondback moth) grown on compound pre-treated fresh cabbage leaves assessed as insect mortality at 2.5 mg/kg measured 3 days post compound treatment by leaf-dip method
How it was run: (§1)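 Leaf-dip stomach-toxicity assay on laboratory-reared diamondback moth. Test solutions came from a 200 mg L^-1 stock in dimethylformamide, diluted with water containing TW-20. Control leaves were treated with water and dimethylformamide. Tests were held at 25±1 °C, percentage mortality was scored 3 days after treatment, and each treatment was run three times.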

[3] = test system: Plutella xylostella; assay: Insecticidal activity against Plutella xylostella (diamondback moth) grown on compound pre-treated fresh cabbage leaves assessed as insect mortality at 5 mg/kg measured 3 days post compound treatment by leaf-dip method; conditions: Plutella xylostella; how it was run: as §1
[4] = test system: Plutella xylostella; assay: Insecticidal activity against Plutella xylostella (diamondback moth) grown on compound pre-treated fresh cabbage leaves assessed as insect mortality at 10 mg/kg measured 3 days post compound treatment by leaf-dip method; conditions: Plutella xylostella; how it was run: as §1
[5] = test system: Plutella xylostella; assay: Insecticidal activity against Plutella xylostella (diamondback moth) grown on compound pre-treated fresh cabbage leaves assessed as insect mortality at 25 mg/kg measured 3 days post compound treatment by leaf-dip method; conditions: Plutella xylostella; how it was run: as §1
[6] = test system: Plutella xylostella; assay: Insecticidal activity against Plutella xylostella (diamondback moth) grown on compound pre-treated fresh cabbage leaves assessed as insect mortality at 50 mg/kg measured 3 days post compound treatment by leaf-dip method; how it was run: as §1
[7] = test system: Plutella xylostella; assay: Insecticidal activity against Plutella xylostella (diamondback moth) grown on compound pre-treated fresh cabbage leaves assessed as insect mortality at 100 mg/kg measured 3 days post compound treatment by leaf-dip method; how it was run: as §1
[8] = test system: Plutella xylostella; assay: Insecticidal activity against Plutella xylostella (diamondback moth) grown on compound pre-treated fresh cabbage leaves assessed as insect mortality at 200 mg/kg measured 3 days post compound treatment by leaf-dip method; how it was run: as §1
[9] = test system: Culex pipiens pallens; assay: Insecticidal activity against Culex pipiens pallens (mosquito) assessed as insect mortality at 25 ug/kg measured 1 day post compound treatment; conditions: 24 h
How it was run: (§2)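 Fourth-instar Culex pipiens pallens larvae, 20 per test, were laboratory-reared and placed in 100 mL of test solution made by adding 1 mL of compound dilution to 99 mL of water. Tests were held at 25±1 °C, percentage mortality was scored 1 day after treatment, and each test was run three times.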

[10] = test system: Culex pipiens pallens; assay: Insecticidal activity against Culex pipiens pallens (mosquito) assessed as insect mortality at 50 ug/kg measured 1 day post compound treatment; conditions: 24 h; how it was run: as §2
[11] = test system: Culex pipiens pallens; assay: Insecticidal activity against Culex pipiens pallens (mosquito) assessed as insect mortality at 100 ug/kg measured 1 day post compound treatment; conditions: Culex pipiens, 24 h; how it was run: as §2
[12] = test system: Aphis craccivora; assay: Insecticidal activity against Aphis craccivora (cowpea aphid) infested tender soybean shoots exposed to test compound solution assessed as insect mortality measured 24 hr post compound treatment
How it was run: (§3)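 Soybean tender shoots carrying 60 aphids were dipped in test solutions. Solutions were made from a 200 mg L^-1 stock in dimethylformamide, diluted with water containing TW-20. Insects were laboratory-reared, tests were held at 25±1 °C, and mortality was scored.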

[13] = test system: Aphis craccivora; assay: Insecticidal activity against Aphis craccivora (cowpea aphid) infested tender soybean shoots exposed to 2.5 mg/kg test compound solution assessed as insect mortality measured 24 hr post compound treatment; conditions: Aphis craccivora, 24 h; how it was run: as §3
[14] = test system: Aphis craccivora; assay: Insecticidal activity against Aphis craccivora (cowpea aphid) infested tender soybean shoots exposed to 5 mg/kg test compound solution assessed as insect mortality measured 24 hr post compound treatment; conditions: Aphis craccivora, 24 h; how it was run: as §3
[15] = test system: Aphis craccivora; assay: Insecticidal activity against Aphis craccivora (cowpea aphid) infested tender soybean shoots exposed to 10 mg/kg test compound solution assessed as insect mortality measured 24 hr post compound treatment; conditions: Aphis craccivora, 24 h; how it was run: as §3
[16] = test system: Aphis craccivora; assay: Insecticidal activity against Aphis craccivora (cowpea aphid) infested tender soybean shoots exposed to 25 mg/kg test compound solution assessed as insect mortality measured 24 hr post compound treatment; how it was run: as §3
[17] = test system: Aphis craccivora; assay: Insecticidal activity against Aphis craccivora (cowpea aphid) infested tender soybean shoots exposed to 50 mg/kg test compound solution assessed as insect mortality measured 24 hr post compound treatment; how it was run: as §3
[18] = test system: Aphis craccivora; assay: Insecticidal activity against Aphis craccivora (cowpea aphid) infested tender soybean shoots exposed to 100 mg/kg test compound solution assessed as insect mortality measured 24 hr post compound treatment; how it was run: as §3
[19] = test system: Aphis craccivora; assay: Insecticidal activity against Aphis craccivora (cowpea aphid) infested tender soybean shoots exposed to 200 mg/kg test compound solution assessed as insect mortality measured 24 hr post compound treatment; how it was run: as §3
[20] = test system: Mythimna separata; assay: Insecticidal activity against Mythimna separata (Oriental armyworm) grown on compound pre-treated corn leaves assessed as insect mortality at 200 mg/kg measured 3 days post compound treatment by leaf-dip method
[21] = test system: Culex pipiens pallens; assay: Insecticidal activity against Culex pipiens pallens (mosquito) assessed as insect mortality at 2.5 ug/kg measured 1 day post compound treatment; conditions: 24 h; how it was run: as §2
[22] = test system: Culex pipiens pallens; assay: Insecticidal activity against Culex pipiens pallens (mosquito) assessed as insect mortality at 5 ug/kg measured 1 day post compound treatment; conditions: 24 h; how it was run: as §2
[23] = test system: Culex pipiens pallens; assay: Insecticidal activity against Culex pipiens pallens (mosquito) assessed as insect mortality at 10 ug/kg measured 1 day post compound treatment; conditions: 24 h; how it was run: as §2

Structure (SMILES)	mortality at 2.5 mg/kg [2] [%]	mortality at 5 mg/kg [3] [%]	mortality at 10 mg/kg [4] [%]	mortality at 25 mg/kg [5] [%]	mortality at 50 mg/kg [6] [%]	mortality at 100 mg/kg [7] [%]	mortality at 200 mg/kg [8] [%]	mortality at 0.025 mg/kg [9] [%]	mortality at 0.05 mg/kg [10] [%]	mortality at 0.1 mg/kg [11] [%]	mortality at 2.5 mg/kg [13] [%]	mortality at 5 mg/kg [14] [%]	mortality at 10 mg/kg [15] [%]	mortality at 25 mg/kg [16] [%]	mortality at 50 mg/kg [17] [%]	mortality at 100 mg/kg [18] [%]	mortality at 200 mg/kg [19] [%]	mortality at 0.0025 mg/kg [21] [%]	mortality at 0.005 mg/kg [22] [%]	mortality at 0.01 mg/kg [23] [%]	further results
CCCOC(Nc1c([S+]([O-])CC)c(C#N)nn1-c1c(Cl)cc(C(F)(F)F)cc1Cl)C(Cl)(Cl)Cl (stereo not drawn)	0	27	44	87	100	100	100	0	100	100	89	100	100	100	100	100	100				RatioLC50 [1]: 7.9; LC50 [12]: 1.4873 mg/kg
CCCOC(Nc1c([S+](C)[O-])c(C#N)nn1-c1c(Cl)cc(C(F)(F)F)cc1Cl)C(Cl)(Cl)Cl (stereo not drawn)	0	30	71	100	100	100	100	50	100	100	0	91	100	100	100	100	100				RatioLC50 [1]: 4.3; mortality at 200 mg/kg [20]: 40%; LC50 [12]: 2.7616 mg/kg
COC(Nc1c([S+](C)[O-])c(C#N)nn1-c1c(Cl)cc(C(F)(F)F)cc1Cl)C(Cl)(Cl)Cl (stereo not drawn)	34	88	91	100	100	100	100		50	100	0	88	100	100	100	100	100				RatioLC50 [1]: 4.2; LC50 [12]: 2.8848 mg/kg
CCSc1c(C#N)nn(-c2c(Cl)cc(C(F)(F)F)cc2Cl)c1NC(OCCCl)C(Cl)(Cl)Cl (stereo not drawn)		0	27	43	88	100	100	100	100	100		0	51	100	100	100	100	60	100	100	
CCSc1c(C#N)nn(-c2c(Cl)cc(C(F)(F)F)cc2Cl)c1NC(OCCF)C(Cl)(Cl)Cl (stereo not drawn)		0	29	100	100	100	100	100	100	100		0	11	29	100	100	100		0	100	mortality at 200 mg/kg [20]: 20%
CCSc1c(C#N)nn(-c2c(Cl)cc(C(F)(F)F)cc2Cl)c1NC(OC)C(Cl)(Cl)Cl (stereo not drawn)			0	34	94	100	100	100	100	100			0	62	80	90	93	30	100	100	
CCCOC(Nc1c(SC)c(C#N)nn1-c1c(Cl)cc(C(F)(F)F)cc1Cl)C(Cl)(Cl)Cl (stereo not drawn)			0	17	36	100	100	100	100	100	0	0	21	43	90	100	100	100	100	100	
CCOC(Nc1c(SC)c(C#N)nn1-c1c(Cl)cc(C(F)(F)F)cc1Cl)C(Cl)(Cl)Cl (stereo not drawn)	0	43	68	84	100	100	100	100	100	100		0	0	43	56	100	100	80	100	100	
COC(Nc1c(SC)c(C#N)nn1-c1c(Cl)cc(C(F)(F)F)cc1Cl)C(Cl)(Cl)Cl (stereo not drawn)	25	76	86	100	100	100	100	100	100	100	0	43	89	94	100	100	100	70	100	100	
CC[S+]([O-])c1c(C#N)nn(-c2c(Cl)cc(C(F)(F)F)cc2Cl)c1N (stereo not drawn) [ETHIPROLE]		0	23	69	100	100	100	50	100	100		0	31	100	100	100	100				mortality at 200 mg/kg [20]: 0%; LC50 [12]: 11.7263 mg/kg

Reference: ChEMBL document CHEMBL3044673, “Design, synthesis and insecticidal activity of novel phenylpyrazoles containing a 2,2,2-trichloro-1-alkoxyethyl moiety” (2010)
